From PubChem
tolC growth inh = blocks growth of E. coli BW25113 tolC mutant; growth inhibition, % at 10 µM (by protocol); hit rate 2.2% among 65,000; AID 573; OD615;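 active = growth inhibition at or above a cutoff equal to the mean over every tested compound plus 3 SD, cut at about 60% in these data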;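 also: growth measured after 20 h incubation at 37 °C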
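Test system – E. coli BW25113 ΔtolC::kan, tolC deletion mutant strain · Detection – OD at 615 nm · Buffer or medium – LB with kanamycin 50 µg/mL · Times – 20 h compound exposure of bacteria at 37 °C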
H69AR growth 86K = blocks growth of human H69AR lung tumor cells | H69AR lung tumor viability, ATP luminescence, 72 h; hits give low values | viability, % at 10 µM | hit rate 6% among 85,000;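 active = viability at or below 40%; inactive = viability above 40%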;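 also: multidrug resistant small cell line overexpressing MRP-1 efflux transporter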
Lung fibro prol = blocks proliferation of human lung fibroblasts; viability, % at 10 µM; LL 47 human lung fibroblast viability, ATP luminescence; hits give low values; hit rate 1.1% among 85,000; AID 719;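 active = viability at or below 50% in the single dose screen; inactive = viability above 50%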;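 also: compound exposure lasted 72 h before the ATP readout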
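Material: human lung fibroblast line LL 47, low passage; Evaluation: viability percentage against median untreated-cell control; Buffer or medium: 15% FBS in IMEM; Incubation: 72 h compound exposure at 37 °C after overnight plating; Dosing: 0.1% DMSO in all compound wells; Measured by: CellTiter-Glo luminescence.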
Jurkat tox 60K = reduces viability or proliferation of Jurkat cells. Jurkat E6.1 viability, ATP luminescence, 48 h. inhibition, % at 4 µM. hit rate 1.2% among 56,000;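 active = inhibition above the mean inhibition of all tested compounds plus 3 SD, cut at about 28% in these data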
HUVEC prolif 384 = human endothelial cell proliferation inhibition | AID 648 | hit rate 1.1% among 86,000 | viability, % at 10 µM (by protocol) | HUVEC proliferation, CellTiter-Glo luminescence, 72 h; hits give low values;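 active = viability at or below 30%; inactive = viability above 30%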
E coli WT exp = growth inhibitors of E. coli BW25113 wild type; OD600 absorbance; growth inhibition, % at 100 µM; hit rate 0.15% among 98,000; AID 710;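 active = growth inhibition above about 50% at one test dose, limit read from the data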;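 also: growth measured after 20 h incubation at 37 °C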
A number is an active result; - = inactive; . = not tested or not shown. An excerpt weighted towards active compounds, which were near 6.4% of everything screened.

SMILES | tolC growth inh | H69AR growth 86K | Lung fibro prol | Jurkat tox 60K | HUVEC prolif 384 | E coli WT exp
O=c1[nH]c(NCc2ccco2)nnc1Cc1ccccc1Cl | - | 30.3 | - | . | - | -
CCOc1cc(/C=N/NC(=O)Cn2nc([N+](=O)[O-])cc2C)ccc1OCc1ccc(F)cc1 | . | - | - | . | - | -
CCc1ccc2oc(-c3cc(N)cc(C)c3O)nc2c1 | - | 23.0 | - | 46.8 | - | -
Cc1cc(N2CCN(c3ccccc3)CC2)nc(-c2ccccc2)n1 | 77 | - | - | - | - | -
COc1ccc(-c2cn[nH]c2N)cc1 | . | - | - | . | - | -
Cc1cccc(OCCCCc2c(C)n[nH]c2C)c1 | 100.0 | - | - | - | - | -
O=c1c(-c2cc3ccccc3o2)[n+]([O-])c2ccccc2n1OCc1ccccn1 | . | 36 | - | . | - | -
Cn1nc(-c2ccc(Cl)cc2)c2cc(C(=O)NCC3CCCO3)sc21 (centres undefined) | - | - | - | - | - | -
COc1ccc(OCC(O)COc2ccc(OC)cc2)cc1 | - | - | - | - | - | -
Cc1ccc(C)c2[nH]c(=O)c(CN(CC3CCCO3)S(=O)(=O)c3ccc4c(c3)OCCO4)cc12 (centres undefined) | 60 | - | - | - | - | -
O=S(=O)(c1ccc(Br)c2nsnc12)N1CCOCC1 | - | . | . | - | . | .
CC1CCCCN1CCNC(=O)c1cc2c(=O)n(C)c3ccccc3c2n1C (centres undefined) | - | - | - | - | - | -
CSc1nc2ccc(NS(=O)(=O)c3ccc(Cl)s3)cc2s1 | 99 | - | - | - | - | -
O=C1c2ccccc2C(=O)c2c1cccc2N1CCOCC1 | . | . | . | . | . | -
Cc1ccc(C(c2nnnn2CCc2ccccc2)N2CCSCC2)cc1 (centres undefined) | 64.4 | . | - | - | - | -
Brc1ccc(-c2csc(NNC3=NCCCCC3)n2)cc1 | . | - | 48 | . | - | -
Cc1cc(C)c2cc(CN(CCN3CCCC3)C(=O)Nc3ccc(F)cc3)c(=O)[nH]c2c1 | - | - | - | - | - | -
C=CCn1c(SCc2c(C)noc2C)nc2ccccc2c1=O | . | 20 | 43 | . | - | -
O=C(NCc1cccnc1)NC1CCCN1S(=O)(=O)c1ccc(Cl)cc1 (centres undefined) | - | - | - | - | - | -
C=CCn1c(SCC(=O)c2ccc(Cl)s2)nc2ccccc2c1=O | . | . | . | . | . | -
Cc1noc(C)c1CSc1nc2ccccc2c(=O)n1-c1ccccc1 | - | 17.3 | - | 88.6 | - | -
COc1ccccc1-c1noc(-c2ccncc2)n1 | - | - | - | - | - | -
CCOc1ccccc1OCCCCCc1c(C)n[nH]c1C | - | - | - | - | - | -
CCOC(=O)N1CCC(Nc2cc(C)nc3c(-c4ccccc4OC)c(C)nn23)CC1 | - | 37.1 | - | - | - | -
CCCN1C(=O)C(O)(C2CC(=O)CC(C)(C)O2)c2ccccc21 (centres undefined) | - | 23 | - | - | - | -
SMILES | tolC growth inh | H69AR growth 86K | Lung fibro prol | Jurkat tox 60K | HUVEC prolif 384 | E coli WT exp
COCCCNS(=O)(=O)c1ccc2c3c(cccc13)C(=O)S2 | - | - | - | . | - | -
COc1cc2c(C(=O)N3CCN(c4ccccc4)CC3)c(C)oc2cc1Br | - | 23 | - | . | - | -
Cc1[nH]c2ccc(-c3nnc(SCC(=O)c4ccc(F)cc4)o3)cc2c1C | - | 26 | - | - | - | -
CC(C)(C)c1[nH]c2ccccc2c1/C=N/O | . | - | - | . | - | -
Fc1ccc(Br)cc1C1C=C(c2ccc(Br)cc2)Nc2ncnn21 (centres undefined) | . | 18.0 | - | . | - | -
O=c1oc(-c2ccccc2F)nc2c1cnn2-c1ccccc1 | . | - | - | . | 5.9 | -
CCOCCCNS(=O)(=O)c1cc(Br)cc2c1N(C(=O)C1CC1)CC2 | - | - | - | . | - | -
Cc1onc(-c2c(F)cccc2Cl)c1C(=O)N1CCCc2ccccc21 | - | 19 | - | . | - | -
O=C(c1cn(-c2ccccc2)nc1-c1cccs1)N1CCOCC1 | . | - | - | . | - | -
COCCn1c(SCC(=O)Nc2ccc(S(=O)(=O)N(C)C)cc2)nc2ccccc21 | . | 34.8 | - | . | - | -
COc1ccc(CC(=O)Nc2ccc(-c3noc(COc4ccccc4C)n3)cc2)cc1 | - | - | - | - | - | -
COc1cccc(-n2cnc3scc(-c4cccs4)c3c2=O)c1 | - | - | - | - | - | -
COc1ccc(NC(=O)N2CCC(c3nc(-c4cccs4)no3)CC2)cc1 | - | - | - | - | - | -
COCCCNC(=O)c1cccc(C(=O)NCCCOC)c1 | - | - | . | - | - | -
COc1ccccc1NC(=O)CSC(N)=O | . | 27.8 | - | . | - | -
Cc1onc(-c2ccccc2Cl)c1C(=O)N1CCCc2ccccc21 | - | 23 | - | - | - | -
COC(=O)c1cc2ccsc2n1CC(=O)Nc1cc(Cl)ccc1OC | - | . | . | 86.0 | . | -
COC(=O)C1=C(C)N(Cc2ccc(OC)cc2)C(=O)C1 | . | . | . | . | . | -
COc1ccc(-c2cc(C(=O)N3CCCc4ccccc43)no2)cc1OC | - | - | - | - | - | -
O=C(Nc1cnn(Cc2ccc(Cl)cc2Cl)c1)c1noc2c1CCCC2 | 71 | - | - | - | - | -
O=C(NCc1cccs1)C1CCCN1C(=O)NC1CCCCC1 (centres undefined) | - | - | - | - | - | -
Cc1ccc2[nH]c(-c3ccccc3)cc(=O)c2c1 | - | 33 | - | 98 | - | -
CN(Cc1ccccc1)S(=O)(=O)c1cccs1 | . | - | - | . | - | -
CSc1nc(N2CCOCC2)c2ccccc2n1 | - | - | - | - | - | -
O=C(Nc1cccc(Cl)c1)N(CCN1CCOCC1)Cc1cccc(Cl)c1 | 100.0 | - | - | - | - | -
SMILES | tolC growth inh | H69AR growth 86K | Lung fibro prol | Jurkat tox 60K | HUVEC prolif 384 | E coli WT exp
COc1ccc(C2=NOC(C(=O)NCc3cccs3)C2)cc1 (centres undefined) | . | - | - | . | - | -
CCCCNC(=S)NNC(=O)c1csc(CC)c1 | . | - | - | . | - | .
CC(C)c1cc(C(=O)Nc2cc(Br)ccc2O)no1 | . | - | - | . | - | -
CCCOP(=O)(OCCC)c1c([N+](=O)[O-])cc(C(F)(F)F)cc1[N+](=O)[O-] | . | 39.0 | 18.6 | . | 11.5 | -
CCCCN(C)S(=O)(=O)c1cc(Br)cc2c1N(C(=O)C1CC1)CC2 | - | 31.4 | - | . | - | -
CCNc1nc(NC(C)C)nc(N(C#N)CCOc2ccccc2)n1 | . | 27 | - | . | - | -
O=C(c1cccc2ccccc12)n1nnc2ccccc21 | . | 6.5 | - | . | - | .
COc1ccc(CN2CCN(c3ncccn3)CC2)c(OC)c1 | - | - | - | - | - | -
Cc1onc(-c2c(F)cccc2Cl)c1C(=O)Nc1nc2ccccc2[nH]1 | . | 33.3 | - | . | - | -
CN(C)c1nc(Oc2ccc(C(=O)OCC(=O)Nc3ccccc3)cc2)nc(N(C)C)n1 | - | - | - | - | - | -
Cc1cc(N2CCN(C(=O)c3ccco3)CC2)nc(-c2ccccc2)n1 | - | - | - | - | - | .
